Results taken from PubChem BioAssay AID504382 (The Scripps Research Institute Molecular Screening Center, 2011).
The campaign covered roughly 2,500 compounds. About 460 (18%) were called active. Not all results are given here. A number with no mark means an inactive call.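 Rule for the calls: active = mean activation above a cutoff of low control average plus 3 SD from the earlier screen (cut at about 12% in these data); inactive = the rest.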

Experiment: IANBD-channel fluorescence artefacts in buffer – biochemical, artefact control for cardiac RTF calcium sensitizer project, confirmation (AID 504382)
Settings: IANBD fluorescence interference counterscreen, EC20 Ca2+, at 7.2 µM, active compounds read high, scaled: EC20 calcium 0, EC100 calcium 100
Procedure, shortened: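 Medium: MOPS buffer, 190 mM, with KCl, MgCl2, EGTA, NTA, DTT, pH 7.20; Dosing: one dose of 7.2 µM, 0.7% DMSO; Probe or stimulus: calcium at EC20 level, 0.472 mM final; Incubation: 15 min, 25 °C; Evaluation: compound fluorescence interference relative to control well signal range; Signal: fluorescence, 480/540 nm.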

SMILES	fluorescence artifact activation
CN(CC(=O)NCc1ccco1)S(=O)(=O)c1cccc2cccnc12	6.75%
CCOc1cccc2c1OC(c1cc(OC)c(OC)c(OC)c1)N1N=C(c3ccc(C)o3)CC21 (stereo unspecified)	0.15%
CC(C)C(=O)COc1c2occc2cc2ccc(=O)oc12	0.07%
O=C([O-])c1ccccc1-[n+]1c(-c2ccccc2)cc(-c2ccccc2)cc1-c1ccccc1	0%
COCc1cc(=O)[nH]c2cc(NC(=O)C(C)(C)CCl)c(C)cc12	-0.05%
CCCN1C(=O)/C(=C/c2ccc(N3CCCC3)c(C)c2)NC1=S	0.06%
CCN(CC)c1ccc(/C=C(\C#N)C(N)=S)cc1	16.2% (active)
CCOC(=O)c1ccccc1-n1nnnc1C	0.06%
O=C(c1cccc(F)c1)N1CCN(C(=O)c2cc(-c3ccc(Cl)cc3Cl)on2)CC1	0.33%
CCOC(=O)/C(=C/C=C1\Sc2ccccc2N1CC)C(C)=O	51.3% (active)
COc1ccc(C2OC34CCCCC3C(C#N)(C#N)C2(C#N)C(=N)O4)cc1 (stereo unspecified)	0.16%
CCOC(=O)C1=C(C)NC(=O)/C1=C\N(C)C	0.04%
Cc1ccc(NC(=O)c2cc(S(=O)(=O)N3CCCCC3)ccc2N2CCOCC2)cc1S(=O)(=O)N(C)C	0.83%
O=C1CCC[C@@H]2C[C@@]3(C[C@@H]4CCN1[C@H]24)Nc1cc([N+](=O)[O-])ccc1NC3=NC1CCCCC1	10.3%
CC(=O)Nc1sc2c(c1-c1nc3ccccc3s1)CN(C(C)C)CC2	-0.08%
COc1ccc(C2C(C(C)=O)=C(C)N=c3s/c(=C\c4cc(C)n(C)c4C)c(=O)n32)c(OC)c1 (stereo unspecified)	4.81%
Cc1cc(C)c(C#N)c(SCc2nnc(-c3ccccc3)o2)n1	14.5% (active)
COCCNC(=O)/C(C#N)=C/c1ccc(N2CCOCC2)o1	-0.05%
Cc1ccc(NC(=O)COc2ccc(/C=N/NC(=O)CSCc3ccccc3)cc2)cc1	12.9% (active)
Cc1ccc(S(=O)(=O)N2CC(C(=O)O)=CC[C@H]2c2ccc(Cl)cc2)cc1	0.03%
CCOc1ccc(CNC(=O)c2ccc(Sc3ccc(Cl)cc3)c(NC(C)=O)c2)cc1	1.09%
N#CC1CC(c2ccc([N+](=O)[O-])cc2)=NN1c1ccc([N+](=O)[O-])cc1 (stereo unspecified)	0.52%
CCOC(=O)C1=C(C)N=c2s/c(=C\c3ccc(OCC(=O)O)cc3)c(=O)n2C1c1ccc(Cl)cc1 (stereo unspecified)	0.05%
CCOC(=O)CSc1nc2c(c(=O)n(C)c(=O)n2C)n1Cc1ccccc1F	502% (active)
C[C@@H](NC(=O)c1ncn(C)c1C(=O)N[C@H](C)c1ccccc1)c1ccccc1	0%
Cc1cccc(C)c1NC(=O)CNC(=O)Cc1ccc(Br)cc1	0.05%
